Type in all cases: functional
The subject of experiment [1] is Nonomuraea. Description: Microbicidal activity against Nonomuraea sp. ATCC 39727 at 5000 ug/ml after 24 hrs. An outline of the steps:
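MBC: sonicated mycelium was grown in SM flasks for three generations, then given increasing antibiotic concentrations for a further 24 h. It was washed with physiological saline, diluted and plated on antibiotic-free SM agar for about 15 days at 28°C to give the surviving fraction. Under 0.1% survival counted as bactericidal; mean of three experiments.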

Experiment [2] deals with Nonomuraea. Description: Antimicrobial activity against Nonomuraea sp. ATCC 39727. An outline of the steps:
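MIC taken from population analysis profiles. Sonicated mycelium from exponential-phase SM cultures (about 48 h, 28°C, shaken) was suspended in 0.9% NaCl. Up to 10⁷ CFU were spread per SM agar plate containing a range of glycopeptide concentrations and incubated 15 days at 28°C. Colonies were counted for the surviving fraction. MIC is the concentration inhibiting 99.99% of the population; mean of three independent experiments.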

The subject of the next experiment is Streptomyces coelicolor. Kind of experiment: Antimicrobial activity against Streptomyces coelicolor.
In experiment [3] the test system is Nonomuraea. Kind of experiment: Antimicrobial activity against Nonomuraea sp. ATCC 39727 selected after 0.25 ug/ml of teicoplanin exposure. The essentials:
(§1)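 Exponential-phase mycelium (about 48 h, 28°C, shaken, in SM) was exposed to the inducing glycopeptide for 24 h. It was then harvested, suspended in 0.9% NaCl and sonicated. Up to 10⁷ CFU were spread on SM agar with a glycopeptide concentration series and incubated 15 days at 28°C. MIC was taken from the population analysis profile as the concentration inhibiting 99.99% of colonies. Values are the mean of three independent experiments.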

Experiment [4] has as its system Nonomuraea. Kind of experiment: Antimicrobial activity against vanY-deficient Nonomuraea sp. ATCC 39727. An outline of the steps: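 The ΔvanY mutant replaces the vanY coding sequence with the aac(3)IV cassette. Its sonicated exponential-phase mycelium (SM, 28°C, about 48 h) was plated, up to 10⁷ CFU, on SM agar carrying graded glycopeptide concentrations and incubated 15 days at 28°C. MIC is the concentration inhibiting 99.99% of the population, read from the population analysis profile.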

For the next experiment, the system named is Streptomyces venezuelae. Kind of experiment: Antimicrobial activity against Streptomyces venezuelae ATCC 10595 harboring vanY gene. An outline of the steps: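 Population analysis profile: 10⁷ spores of each strain were plated on MYM agar containing graded antibiotic levels and incubated 3 days. Surviving colonies were counted, and MIC was taken as the concentration inhibiting growth of 99.99% of the population.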

Experiment [5] has as its system Actinoplanes teichomyceticus. Kind of experiment: Antimicrobial activity against Actinoplanes teichomyceticus.
The subject of experiment [6] is Nonomuraea. Kind of experiment: Antimicrobial activity against Nonomuraea sp. ATCC 39727 selected after 12 ug/ml of compound exposure. An outline of the steps:
as §1

Experiment [7] has as its system Nonomuraea. Kind of experiment: Antimicrobial activity against Nonomuraea sp. ATCC 39727 selected after 0.5 ug/ml of A40926 exposure. An outline of the steps: as §1

The MIC is the lowest concentration that inhibits growth of the organism.

The structures appear in SMILES notation. ≈ marks a conversion by molar mass, not a printed value. Calls of active or inactive are those of the source. No cut-off for these calls is given here.

With `NC[C@H]1O[C@H](O[C@H]2[C@H](O)[C@@H](O[C@H]3O[C@H](CO)[C@@H](O)[C@H](N)[C@H]3O)[C@H](N)C[C@@H]2N)[C@H](O)[C@@H](O)[C@@H]1O`, the result in the experiment with Nonomuraea [1] was Active.

As to `CN[C@H](CC(C)C)C(=O)N[C@H]1C(=O)N[C@@H](CC(N)=O)C(=O)N[C@H]2C(=O)N[C@H]3C(=O)N[C@H](C(=O)N[C@H](C(=O)O)c4cc(O)cc(O)c4-c4cc3ccc4O)[C@H](O)c3ccc(c(Cl)c3)Oc3cc2cc(c3O[C@@H]2O[C@H](CO)[C@@H](O)[C@H](O)[C@H]2O[C@H]2C[C@](C)(N)[C@H](O)[C@H](C)O2)Oc2ccc(cc2Cl)[C@H]1O` [VANCOMYCIN], the MIC is 19.5 µg/mL (≈ 13.5 µM) with Nonomuraea [2]; 100 µg/mL (≈ 69 µM) with Streptomyces coelicolor; 27 µg/mL with Nonomuraea [3]; 4 µg/mL (≈ 2.76 µM) against Nonomuraea [4]; 90 µg/mL (≈ 62.1 µM) in [5]; 20 µg/mL (≈ 13.8 µM) against Nonomuraea [6]. Also, the MIC in the experiment with Nonomuraea [7] came to 35 µg/mL (≈ 24.2 µM). Moreover, the outcome with Streptomyces venezuelae and in the experiment with Nonomuraea [1] was inactive.

The record behind these values is ChEMBL document CHEMBL1255482, “Novel mechanism of glycopeptide resistance in the A40926 producer Nonomuraea sp. ATCC 39727” (2010).
